ChEMBL document CHEMBL1147446, “Antagonists of human CCR5 receptor containing 4-(pyrazolyl)piperidine side chains. Part 3: SAR studies on the benzylpyrazole segment” (Bioorg Med Chem Lett, 2004)

Tests used:
[1] = molecular target: C-C chemokine receptor type 5 (Homo sapiens, UniProt P51681); test: Inhibitory concentration for displacement of [125I]-MIP-1 alpha from recombinant human CC chemokine receptor 5 (CCR5) expressed in CHO cell; format: cell-based
Method in brief: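 Competitive binding to CCR5 on CHO cell membranes, read as displacement of [125I]-labeled MIP-1α. IC50 values are means of triplicate determinations. Standard errors were normally <15% within an assay. Assay-to-assay variation was within ±2-fold, judged from a standard compound.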

HeLa [2] = test: Antiviral activities in a cell culture HIV-1 infectivity inhibition assay using HeLa cells plus 50% normal human serum; format: functional
HeLa [3] = test: Antiviral activities in a cell culture HIV-1 infectivity inhibition assay using HeLa cells; format: functional; conditions: Homo sapiens

Chain of C-C chemokine receptor type 5 (P51681 whole entry): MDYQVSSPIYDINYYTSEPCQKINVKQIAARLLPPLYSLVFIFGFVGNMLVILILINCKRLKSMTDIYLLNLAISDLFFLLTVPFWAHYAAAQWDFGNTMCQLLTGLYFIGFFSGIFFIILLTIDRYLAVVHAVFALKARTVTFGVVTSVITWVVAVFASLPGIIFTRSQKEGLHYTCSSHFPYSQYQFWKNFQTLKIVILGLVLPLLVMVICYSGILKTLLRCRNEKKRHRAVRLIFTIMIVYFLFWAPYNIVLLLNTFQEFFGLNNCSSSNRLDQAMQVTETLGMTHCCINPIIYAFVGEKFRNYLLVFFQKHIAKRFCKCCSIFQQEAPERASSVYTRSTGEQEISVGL

Row | SMILES | IC50 [1] [nM] | IC90 (HeLa [2]) [nM] | IC90 (HeLa [3]) [nM]
1 | CC[C@@H](C)[C@H](C(=O)O)N1C[C@H](CN2CCC(c3cc(Cc4cccc5ccccc45)nn3CC)CC2)[C@@H](c2cccc(F)c2)C1 | 0.2 | 33 | < 0.14
2 | CCn1nc(Cc2ccc(C(F)(F)F)cc2)cc1C1CCN(C[C@H]2CN([C@@H](C(=O)O)C3CCCCC3)C[C@@H]2c2cccc(F)c2)CC1 | 1.5 | 33 | 0.4
3 | CCn1nc(Cc2ccc(OC(C)(C)C)cc2)cc1C1CCN(C[C@H]2CN([C@@H](C(=O)O)C(C)(C)C)C[C@@H]2c2cccc(F)c2)CC1 | 2 | 300 | 11
4 | CC[C@H](C)[C@H](C(=O)O)N1C[C@H](CN2CCC(c3cc(Cc4ccc(C(F)(F)F)cc4)nn3CC)CC2)[C@@H](c2cccc(F)c2)C1 | 0.5 | 33 | < 0.14
5 | CCn1nc(Cc2ccc(F)cc2F)cc1C1CCN(C[C@H]2CN([C@@H](C(=O)O)C3CCCCC3)C[C@@H]2c2cccc(F)c2)CC1 | 1.5 | 33 | 0.4
6 | CCn1nc(Cc2ccc(OC(C)(C)C)cc2)cc1C1CCN(C[C@H]2CN([C@@H](C(=O)O)C(C)C)C[C@@H]2c2cccc(F)c2)CC1 | 0.8 | 100 | < 0.14
7 | CCn1nc(Cc2ccc3ccccc3c2)cc1C1CCN(C[C@H]2CN([C@@H](C(=O)O)C(C)(C)C)C[C@@H]2c2cccc(F)c2)CC1 | 0.2 | 100 | < 0.14
8 | CCCOc1ccc(Cc2cc(C3CCN(C[C@H]4CN([C@@H](C(=O)O)[C@H](C)CC)C[C@@H]4c4cccc(F)c4)CC3)n(CC)n2)cc1 | 1.2 | 300 | 1.2
9 | CC[C@H](C)[C@H](C(=O)O)N1C[C@H](CN2CCC(c3cc(Cc4cccc5ccccc45)nn3CC)CC2)[C@@H](c2cccc(F)c2)C1 | 0.4 | 11 | < 0.14
10 | CCn1nc(Cc2ccc(OC)cc2)cc1C1CCN(C[C@H]2CN([C@@H](C(=O)O)C(C)C)C[C@@H]2c2cccc(F)c2)CC1 | 1.3 | 100 | 0.4
11 | CCn1nc(Cc2ccc(OCc3ccccc3)cc2)cc1C1CCN(C[C@H]2CN([C@@H](C(=O)O)C(C)(C)C)C[C@@H]2c2cccc(F)c2)CC1 | 1.1 | 300 | 3.7
12 | CC[C@H](C)[C@H](C(=O)O)N1C[C@H](CN2CCC(c3cc(Cc4ccc(C#N)cc4)nn3CC)CC2)[C@@H](c2cccc(F)c2)C1 | 1.3 | 3.7 | < 0.14
13 | CCOc1ccc(Cc2cc(C3CCN(C[C@H]4CN([C@@H](C(=O)O)C5CCCCC5)C[C@@H]4c4cccc(F)c4)CC3)n(CC)n2)cc1 | 1 | 33 | < 0.14
14 | CCn1nc(Cc2cc(C(F)(F)F)cc(C(F)(F)F)c2)cc1C1CCN(C[C@H]2CN([C@@H](C(=O)O)C(C)C)C[C@@H]2c2cccc(F)c2)CC1 | 3.2 | > 300 | 100
15 | CCn1nc(Cc2ccc(S(=O)(=O)c3ccccc3)cc2)cc1C1CCN(C[C@H]2CN([C@@H](C(=O)O)C3CCCCC3)C[C@@H]2c2cccc(F)c2)CC1 | 0.8 | 33 | 0.4
16 | CCn1nc(Cc2ccc(Oc3ccccc3)cc2)cc1C1CCN(C[C@H]2CN([C@@H](C(=O)O)C(C)(C)C)C[C@@H]2c2cccc(F)c2)CC1 | 0.4 | 300 | 3.7
17 | CCn1nc(Cc2cc(C(F)(F)F)cc(C(F)(F)F)c2)cc1C1CCN(C[C@H]2CN([C@@H](C(=O)O)C(C)(C)C)C[C@@H]2c2cccc(F)c2)CC1 | 2.3 | > 300 | 11
18 | CCn1nc(Cc2ccc(O)cc2)cc1C1CCN(C[C@H]2CN([C@@H](C(=O)O)C3CCCCC3)C[C@@H]2c2cccc(F)c2)CC1 | 0.5 | 33 | 11
19 | CC[C@H](C)[C@H](C(=O)O)N1C[C@H](CN2CCC(c3cc(Cc4ccc(OC)c(C#N)c4)nn3CC)CC2)[C@@H](c2cccc(F)c2)C1 | 0.5 | 33 | < 0.14
20 | CC[C@@H](C)[C@H](C(=O)O)N1C[C@H](CN2CCC(c3cc(Cc4ccc(C(C)(C)C)cc4)nn3CC)CC2)[C@@H](c2cccc(F)c2)C1 | 0.8 | 300 | 1.2
21 | CCn1nc(Cc2ccc(OC)cc2)cc1C1CCN(C[C@H]2CN([C@@H](C(=O)O)C3CCCCC3)C[C@@H]2c2cccc(F)c2)CC1 | 1.1 | 33 | < 0.14
22 | CCn1nc(Cc2ccc(OC)c(C#N)c2)cc1C1CCN(C[C@H]2CN([C@@H](C(=O)O)C(C)C)C[C@@H]2c2cccc(F)c2)CC1 | 0.8 | 300 | 1.2
23 | CCn1nc(Cc2ccc(C)cc2)cc1C1CCN(C[C@H]2CN([C@@H](C(=O)O)C(C)(C)C)C[C@@H]2c2cccc(F)c2)CC1 | 0.6 | 33 | < 0.14
24 | CC[C@@H](C)[C@H](C(=O)O)N1C[C@H](CN2CCC(c3cc(Cc4ccc(OCc5ccccc5)cc4)nn3CC)CC2)[C@@H](c2cccc(F)c2)C1 | 0.5 | 100 | 3.7

Row | SMILES | IC50 [1] [nM] | IC90 (HeLa [2]) [nM] | IC90 (HeLa [3]) [nM]
25 | CCCOc1ccc(Cc2cc(C3CCN(C[C@H]4CN([C@@H](C(=O)O)[C@@H](C)CC)C[C@@H]4c4cccc(F)c4)CC3)n(CC)n2)cc1 | 1.1 | 100 | < 0.14
26 | CC[C@H](C)[C@H](C(=O)O)N1C[C@H](CN2CCC(c3cc(Cc4ccc(OC(C)C)cc4)nn3CC)CC2)[C@@H](c2cccc(F)c2)C1 | 0.8 | 33 | < 0.14
27 | CCCCOc1ccc(Cc2cc(C3CCN(C[C@H]4CN([C@@H](C(=O)O)C(C)(C)C)C[C@@H]4c4cccc(F)c4)CC3)n(CC)n2)cc1 | 0.8 | 33 | 1.2
28 | CC[C@H](C)[C@H](C(=O)O)N1C[C@H](CN2CCC(c3cc(Cc4cccc(C#N)c4)nn3CC)CC2)[C@@H](c2cccc(F)c2)C1 | 0.9 | 11 | < 0.14
29 | CCn1nc(Cc2ccc(OC(F)(F)F)cc2)cc1C1CCN(C[C@H]2CN([C@@H](C(=O)O)C(C)(C)C)C[C@@H]2c2cccc(F)c2)CC1 | 0.6 | 100 | 1.2
30 | CCOc1ccc(Cc2cc(C3CCN(C[C@H]4CN([C@@H](C(=O)O)C(C)C)C[C@@H]4c4cccc(F)c4)CC3)n(CC)n2)cc1 | 1 | 300 | 0.4
31 | CCOc1cccc(Cc2cc(C3CCN(C[C@H]4CN([C@@H](C(=O)O)[C@@H](C)CC)C[C@@H]4c4cccc(F)c4)CC3)n(CC)n2)c1 | 0.9 | 100 | < 0.14
32 | CCn1nc(Cc2ccc(Cl)cc2)cc1C1CCN(C[C@H]2CN([C@@H](C(=O)O)C3CCCCC3)C[C@@H]2c2cccc(F)c2)CC1 | 0.9 | 100 | 0.4
33 | CCn1nc(Cc2ccc(OC3CC3)cc2)cc1C1CCN(C[C@H]2CN([C@@H](C(=O)O)C(C)(C)C)C[C@@H]2c2cccc(F)c2)CC1 | 0.4 | 33 | < 0.14
34 | CC[C@@H](C)[C@H](C(=O)O)N1C[C@H](CN2CCC(c3cc(Cc4ccc(Oc5ccccc5)cc4)nn3CC)CC2)[C@@H](c2cccc(F)c2)C1 | 0.5 | 300 | 3.7
35 | CCOc1cccc(Cc2cc(C3CCN(C[C@H]4CN([C@@H](C(=O)O)C(C)(C)C)C[C@@H]4c4cccc(F)c4)CC3)n(CC)n2)c1 | 0.4 | 100 | < 0.14
36 | CCn1nc(Cc2ccc(OC3CCC3)cc2)cc1C1CCN(C[C@H]2CN([C@@H](C(=O)O)C(C)C)C[C@@H]2c2cccc(F)c2)CC1 | 0.6 | 100 | 1.2
37 | CCCCOc1ccc(Cc2cc(C3CCN(C[C@H]4CN([C@@H](C(=O)O)[C@H](C)CC)C[C@@H]4c4cccc(F)c4)CC3)n(CC)n2)cc1 | 0.8 | 100 | 3.7
38 | CC[C@@H](C)[C@H](C(=O)O)N1C[C@H](CN2CCC(c3cc(Cc4ccccc4)nn3CC)CC2)[C@@H](c2cccc(F)c2)C1 | 0.9 | 300 | 0.4
39 | CCCCOc1ccc(Cc2cc(C3CCN(C[C@H]4CN([C@@H](C(=O)O)C5CCCCC5)C[C@@H]4c4cccc(F)c4)CC3)n(CC)n2)cc1 | 0.8 | 33 | 0.4
40 | CC[C@H](C)[C@H](C(=O)O)N1C[C@H](CN2CCC(c3cc(Cc4cc(C(F)(F)F)cc(C(F)(F)F)c4)nn3CC)CC2)[C@@H](c2cccc(F)c2)C1 | 2.1 | > 300 | 11
41 | CCCOc1ccc(Cc2cc(C3CCN(C[C@H]4CN([C@@H](C(=O)O)C(C)C)C[C@@H]4c4cccc(F)c4)CC3)n(CC)n2)cc1 | 0.8 | > 300 | 3.7
42 | CC[C@H](C)[C@H](C(=O)O)N1C[C@H](CN2CCC(c3cc(Cc4ccc5ccccc5c4)nn3CC)CC2)[C@@H](c2cccc(F)c2)C1 | 0.3 | 300 | < 0.14
43 | CCn1nc(Cc2ccc(F)c(F)c2)cc1C1CCN(C[C@H]2CN([C@@H](C(=O)O)C(C)C)C[C@@H]2c2cccc(F)c2)CC1 | 1.1 | 300 | 3.7
44 | CCn1nc(CC2CCCCC2)cc1C1CCN(C[C@H]2CN([C@@H](C(=O)O)C(C)C)C[C@@H]2c2cccc(F)c2)CC1 | 2.3 | > 300 | 33
45 | CCn1nc(Cc2cccc(C#N)c2)cc1C1CCN(C[C@H]2CN([C@@H](C(=O)O)C(C)(C)C)C[C@@H]2c2cccc(F)c2)CC1 | 1 | 11 | < 0.14
46 | CC[C@@H](C)[C@H](C(=O)O)N1C[C@H](CN2CCC(c3cc(Cc4ccc(OC)c(OC)c4)nn3CC)CC2)[C@@H](c2cccc(F)c2)C1 | 2.6 | 33 | 0.4
47 | CC[C@H](C)[C@H](C(=O)O)N1C[C@H](CN2CCC(c3cc(Cc4ccc(OCC(F)(F)F)cc4)nn3CC)CC2)[C@@H](c2cccc(F)c2)C1 | 0.6 | 33 | 0.4
